Measurements: ChEMBL document CHEMBL1148175, “Immunostimulant agents from Andrographis paniculata” (1993)

Key:
Assay type in all cases: functional
[1] = tested on: Mus musculus; assay: Nonspecific immunostimulant activity in sheep RBC-immunized BALB/c albino mouse assessed as [3H]thymidine uptake by splenic lymphocytes at 4 mg/kg, ip administered on day 7 and 3 prior to immunization by liquid scintillation counting; conditions: route intraperitoneal
Procedure, shortened: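 Spleen cells from ip-treated mice (days -7, -3) at 1.5×10^6 cells/ml in complete RPMI-1640 with fetal calf serum, cultured in triplicate 3 days at 37° under 5% CO2, then pulsed 18 h with 1 μCi 3H-thymidine. Incorporation counted by scintillation, reported as cpm ± SD.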

[2] = tested on: Mus musculus; assay: Immunostimulant activity in sheep RBC-immunized BALB/c albino mouse assessed as macrophage migration index at 1 mg/kg, po administered daily for 7 days measured after 18 to 24 hrs
Procedure, shortened: (§1)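 Peritoneal exudate cells from dosed mice (oral daily 7 days, or ip on days -7 and -3) packed in microhematocrit capillaries and allowed to migrate 18-24 h in a migration chamber. MMI = ratio of migration areas, control vs. treated animals. Two experiments, four mice each.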

[3] = tested on: Mus musculus; assay: Immunostimulant activity in sheep RBC-immunized BALB/c albino mouse assessed as hemagglutininating antibody titer at 4 mg/kg, ip administered on day 7 and 3 prior to immunization measured after 5 days by microtiter hemagglutinination technique; conditions: route intraperitoneal
Procedure, shortened: (§2)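 Compound dissolved in 0.05 M phosphate buffer pH 7.2 with 0.1 M NaCl, given orally daily for 7 days or ip on days -7 and -3, then ip immunization with 1×10^8 SRBC. Serum from retro-orbital bleed on day 5; twofold dilutions mixed with 1% SRBC, 1.5-2 h at room temperature. Titer = reciprocal of highest dilution giving 50% agglutination. Two experiments, four mice each.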

[4] = tested on: Mus musculus; assay: Immunostimulant activity in sheep RBC-immunized BALB/c albino mouse assessed as hemagglutininating antibody titer at 1 mg/kg, po administered daily for 7 days by microtiter hemagglutinination technique; procedure, shortened: as §2
[5] = tested on: Mus musculus; assay: Immunostimulant activity in sheep RBC-immunized BALB/c albino mouse assessed as hemolytic plaque-forming cells per 10^5 spleen cells at 4 mg/kg, ip administered on day 7 and 3 prior to immunization measured after 5 days; conditions: route intraperitoneal
Procedure, shortened: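 Following ip dosing on days -7 and -3 and ip SRBC (1×10^8) on day 0, splenic hemolytic plaques counted on day 5 by Jerne-Nordin technique, duplicate per mouse. Group means expressed as PFC/10^5 spleen cells. Three experiments with four animals each; Student's t-test.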

[6] = tested on: Mus musculus; assay: Immunostimulant activity in sheep RBC-immunized BALB/c albino mouse assessed as delayed-type hypersensitivity response-related right foot pad thickness at 4 mg/kg, ip administered on day 7 and 3 prior to immunization measured after 5 days relative to non-immunized foot pad thickness; conditions: route intraperitoneal
Procedure, shortened: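 Mice (BALB/c, either sex, 20-22 g; four per group) immunized ip with 1×10^8 SRBC on day 0; on day 5 challenged with 1×10^8 SRBC (50 μl) in right foot pad. Foot pad thickness read 24 h later; reaction in mm = right (SRBC) minus PBS-injected pad. Compound in PBS pH 7.2 given ip on days -7 and -3. Student's t-test.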

[7] = tested on: Mus musculus; assay: Nonspecific immunostimulant activity in sheep RBC-immunized BALB/c albino mouse assessed as macrophage migration index at 4 mg/kg, ip administered on day 7 and 3 prior to immunization measured after 18 to 24 hrs; conditions: route intraperitoneal; procedure, shortened: as §1
[8] = tested on: Mus musculus; assay: Nonspecific immunostimulant activity in sheep RBC-immunized BALB/c albino mouse assessed as phagocytosis of [14C] leucine labeled Escherichia coli at 4 mg/kg, ip administered on day 7 and 3 prior to immunization; conditions: route intraperitoneal
Procedure, shortened: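 Peritoneal macrophages from mice dosed ip on days -7 and -3 incubated in vitro with E. coli labelled with 14C-leucine (sp. act. 190 mCi/mmol). Uptake expressed as percentage incorporation of 14C-leucine. Three experiments, four animals each.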

C=C1CC[C@@H]2[C@](C)(CO)[C@H](O)CC[C@@]2(C)[C@@H]1C/C=C1/C(=O)OC[C@H]1O [ANDROGRAPHOLIDE]
Activity [1]: 6486 cpm | Activity [2]: 1.6 | Activity [3]: 1536 | Activity [4]: 1280 | Activity [5]: 128 | Activity [6]: 2.5 mm | Activity [7]: 2.84 | Activity [8]: 55.56%

C=C1CC[C@@H]2[C@](C)(CO[C@@H]3O[C@H](CO)[C@@H](O)[C@H](O)[C@H]3O)CCC[C@@]2(C)[C@@H]1CCC1=CCOC1=O [NEOANDROGRAPHOLIDE]
Activity [2]: 1.9 | Activity [3]: 1638.4 | Activity [4]: 1365.33 | Activity [7]: 2.51
